Experimental data gathered from unrelated publications.
Each line is one published result; the experiments were not run side by side.
CSF1R: Macrophage colony-stimulating factor 1 receptor (CSF1R, Homo sapiens, UniProt P07333)
CSF1R autoinhibited: Macrophage colony-stimulating factor 1 receptor, autoinhibited (CSF1R, Homo sapiens, UniProt P07333)

| SMILES | target | read-out | method | tested at | remaining binding [%] |
| --- | --- | --- | --- | --- | --- |
| Cc1cnc(Nc2ccc(C(=O)N3CCC(N4CCCC4)CC3)cc2)nc1-c1cc2ccccc2s1 | CSF1R | binding | competition with immobilised ligand | 1 µM | 12 |
| CC(C)(C)c1ccc(-c2nc(CBr)nn2-c2cccc(O)c2)cc1 | CSF1R | cell-free assay | competition with immobilised ligand | 10 µM | 98 |
| CO[C@@H](C)c1c(Nc2ccc([C@@H](N(C)C(=O)C3CCS(=O)(=O)CC3)C(F)(F)F)cc2)cnc2cc(Cl)nn12 | CSF1R | cell-free assay | competition with immobilised ligand | 1 µM | 72 |
| O=C(c1ccc(Nc2nccc(-c3cc4ccccc4s3)n2)cc1)N1CCC(N2CCCC2)CC1 | CSF1R autoinhibited | binding | competition with immobilised ligand | 1 µM | 77 |
| C[C@@H]1CN(c2ccc3ncc(-c4ccc5[nH]nc(C6CC6)c5c4)n3n2)C[C@H](C)O1 | CSF1R | binding | competition with immobilised ligand | 50 nM | 100 |
| CCN1CCN(Cc2ccc(C(=O)Nc3ccc(C)c(Oc4ccc5c(c4)CC(=O)N5)c3)cc2C(F)(F)F)CC1 | CSF1R autoinhibited | binding | competition with immobilised ligand | 1 µM | 100 |
| C[C@@H](c1ccc(-n2cnc3c(N)ncnc32)cc1)N1CCc2nn(C)c(Cc3ccccc3)c2C1=O | CSF1R autoinhibited | binding | competition with immobilised ligand | 0.1 µM | 81 |
| Cc1cc(-n2nc(Cc3cc(F)cc(C(F)(F)F)c3)nc2C)ccc1C(N)=O | CSF1R autoinhibited | cell-free assay | competition with immobilised ligand | 1 µM | 100 |
| c1cnn2ncc(-c3ccnc(N4CCC45COC5)n3)c2c1 | CSF1R autoinhibited | binding |  | 1 µM | 64 |
| CC(=O)N1CCC(c2ccc(C(=O)NC3=NCCN3)cc2C(F)(F)F)CC1 | CSF1R | cell-free assay | competition with immobilised ligand | 1 µM | 100 |
| O=C(c1ccc(Nc2ncc(Cl)c(-c3cc4ccccc4s3)n2)cc1)N1CCC(N2CCCC2)CC1 | CSF1R autoinhibited | binding | competition with immobilised ligand | 1 µM | 56 |
| O=C(NCC1CCOCC1)c1n[nH]cc1NC(=O)c1c(F)cccc1F | CSF1R | binding | competition with immobilised ligand | 1 µM | 100 |
| CCC(=O)N[C@H]1CC[C@@H](C(=O)N(C)c2ccc(-c3nc4ccccc4o3)cc2)C1 | CSF1R autoinhibited | cell-free assay | competition with immobilised ligand | 1 µM | 56 |
| O=C(Nc1c[nH]nc1C(=O)NC1CCNCC1)c1cc(F)cc(F)c1 | CSF1R | binding | competition with immobilised ligand | 1 µM | 100 |
| Cc1nc(NC(=O)N2CCC[C@H]2C(N)=O)sc1-c1ccnc(C(C)(C)C(F)(F)F)c1 | CSF1R | binding | competition with immobilised ligand | 10 µM | 68 |
| COc1cnc(Nc2cccc(S(N)(=O)=O)c2)nc1N1CCN(c2ccccc2)CC1 | CSF1R | binding | competition with immobilised ligand | 1 µM | 100 |
| C[C@H]1CCN(c2nccc(-c3cnn4ncccc34)n2)C1 | CSF1R | binding |  | 1 µM | 100 |
| CNC(=O)Nc1ccc2c(c1)[C@@]1(CC2)OC(=O)N(CC(=O)N(Cc2ccc(F)cc2)[C@@H](C)C(F)(F)F)C1=O | CSF1R autoinhibited | cell-free assay | competition with immobilised ligand | 1 µM | 100 |
| O=C(NCCCN1CCOCC1)c1ccc(Nc2ncc(Cl)c(-c3ccc(Cl)s3)n2)cc1 | CSF1R autoinhibited | binding | competition with immobilised ligand | 1 µM | 42 |

| SMILES | target | read-out | method | tested at | remaining binding [%] |
| --- | --- | --- | --- | --- | --- |
| CC1CCCN1c1nccc(-c2cnn3ncccc23)n1 (stereo not shown) | CSF1R | binding |  | 1 µM | 100 |
| O=C(c1ccc(Nc2ncc(Cl)c(-c3ccc(Cl)s3)n2)cc1)N1CCC(N2CCCC2)CC1 | CSF1R autoinhibited | binding | competition with immobilised ligand | 1 µM | 17 |
| Nc1ncc2c(n1)-c1c([nH]c3ccc(C#CC4CC4)cc13)CCCC2 | CSF1R | binding | competition with immobilised ligand | 1 µM | 98 |
| C=CC(=O)N1CCC(C(=O)NCC(=O)N2CCN(c3nc(-c4cnc(N)nc4C(F)F)nc(N4CCOCC4)n3)CC2)CC1 | CSF1R | binding | competition with immobilised ligand | 1 µM | 77 |
| O=C(NCCCN1CCOCC1)c1ccc(Nc2nccc(-c3cc4ccccc4s3)n2)cc1 | CSF1R | binding | competition with immobilised ligand | 1 µM | 50 |
| CC(=O)c1c(NS(C)(=O)=O)c2cc(-c3ccc(Cl)cc3)c(-c3ccc(Cl)cc3Cl)nc2n(C)c1=O | CSF1R | cell-free assay | competition with immobilised ligand | 1 µM | 100 |
| COc1cnc(Nc2cccc(S(N)(=O)=O)c2)nc1N1CCN(c2ccccc2)C(=O)C1 | CSF1R autoinhibited | binding | competition with immobilised ligand | 1 µM | 87 |
| CN(C)c1ncc(F)c(-c2cnn3ncccc23)n1 | CSF1R autoinhibited | binding |  | 1 µM | 69 |
| CS(=O)(=O)N1CCCC(NC(=O)[C@H](CCC2CCCCC2)NC(=O)c2ccc(CNc3ncnc4c3nnn4-c3ccccc3)cc2)C1 (stereo partly shown) | CSF1R autoinhibited | cell-free assay | competition with immobilised ligand | 0.1 µM | 100 |
| N[C@H]1CCN(c2nccc(-c3cnn4ncccc34)n2)C1 | CSF1R | binding |  | 1 µM | 100 |
| FC(F)(F)Oc1cccc(-c2cnc3ccc(-c4ccncc4)nn23)c1 | CSF1R | cell-free assay | competition with immobilised ligand | 5 µM | 59 |
| CN(CCCC(F)(F)F)c1nccc(-c2cnn3ncccc23)n1 | CSF1R | binding |  | 1 µM | 93 |
| c1cncc(-c2cccc(Nc3nccc(NC4CCCCC4)n3)c2)c1 | CSF1R autoinhibited | binding | competition with immobilised ligand | 10 µM | 0 |
| Cc1cnn2ncc(-c3ccnc(N(C)C)n3)c2c1 | CSF1R | binding |  | 1 µM | 100 |
| COc1ncc2cc3ccccc3nc2c1C#N | CSF1R autoinhibited | cell-free assay | competition with immobilised ligand | 5 µM | 97 |
| CNC(=O)[C@@H]1CC[C@@H](n2c(-c3ccc4cnccc4c3)nc3ccc(C(=O)NCc4cccc(C(N)=O)c4)cc32)C1 | CSF1R autoinhibited | binding | competition with immobilised ligand | 1 µM | 80 |
| F[C@@H]1CCN(c2nccc(-c3cnn4ncccc34)n2)C1 | CSF1R autoinhibited | binding |  | 1 µM | 81 |
| O=C(O)[C@H]1[C@H](Cn2nnc3ccccc3c2=O)CC[C@@H]1C(=O)c1ccc(OCCC2CCOCC2)cc1 | CSF1R autoinhibited | cell-free assay | competition with immobilised ligand | 1 µM | 100 |
